ChEMBL document CHEMBL1811848 (Bioorg Med Chem Lett, 2011)

Columns and labels:
Rattus norvegicus [1] = test: Toxicity in female Wistar rat assessed as hemoglobin level at 3 mg/kg, po measured after 28 days (reference value: 11.90 +/- 0.19 g/dl); assay type: organism-based; design: dose 3 mg/kg, route oral; details: in vivo, 672 h
Rattus norvegicus [2] = test: Toxicity in male Wistar rat assessed as brain to body weight ratio at 3 mg/kg, po measured after 28 days (reference value: 0.658 +/- 0.015); assay type: organism-based; design: dose 3 mg/kg, route oral; details: in vivo, 672 h
Rattus norvegicus [3] = test: Toxicity in male Wistar rat assessed as spleen to body weight ratio at 30 mg/kg, po measured after 28 days (reference value: 0.215 +/- 0.007); assay type: organism-based; design: dose 30 mg/kg, route oral; details: in vivo, 672 h
Rattus norvegicus [4] = test: Toxicity in female Wistar rat assessed as albumin level at 30 mg/kg, po measured after 28 days (reference value: 3.92 +/- 0.18 g.dl); assay type: organism-based; design: dose 30 mg/kg, route oral; details: in vivo, 672 h
Rattus norvegicus [5] = test: Toxicity in male Wistar rat assessed as kidney to body weight ratio at 30 mg/kg, po measured after 28 days (reference value: 0.745 +/- 0.012); assay type: organism-based; design: dose 30 mg/kg, route oral; details: in vivo, 672 h
Mus musculus [6] = test: Hypolipidemic activity in Swiss albino mouse assessed as reduction in triglyceride level at 0.3 mg/kg, po; assay type: functional; design: scale not given: the % may be the effect or the level left
Rattus norvegicus [7] = test: Toxicity in female Wistar rat assessed as glucose level at 30 mg/kg, po measured after 28 days (reference value: 69.94 +/- 2.30 mg/dl); assay type: organism-based; design: dose 30 mg/kg, route oral; details: in vivo, 672 h
Mus musculus [8] = test: Reduction in serum triglyceride level in Swiss albino mouse at 10 mg/kg, po administered for 6 days relative to control; assay type: functional; design: scale not given: the % may be the effect or the level left
Outline: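 Male Swiss albino mice aged 6–8 weeks were given 10 mg/kg/day orally for 6 days. Serum triglyceride was expressed as % change versus vehicle controls, mean of n = 6.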

Mus musculus [9] = test: Hypolipidemic activity in db/db mouse assessed as reduction in triglyceride level at 3 mg/kg, po; assay type: functional; design: scale not given: the % may be the effect or the level left
Mus musculus [10] = test: Antihyperglycemic activity in db/db mouse assessed as reduction in plasma glucose level at 0.3 mg/kg, po; assay type: functional; design: scale not given: the % may be the effect or the level left
Rattus norvegicus [11] = test: Toxicity in female Wistar rat assessed as ovary to body weight ratio at 3 mg/kg, po measured after 28 days (reference value: 0.039 +/- 0.005); assay type: organism-based, Female gonad; design: dose 3 mg/kg, route oral; details: in vivo, 672 h
Rattus norvegicus [12] = test: Toxicity in female Wistar rat assessed as heart to body weight ratio at 30 mg/kg, po measured after 28 days (reference value: 0.403 +/- 0.010); assay type: organism-based; design: dose 30 mg/kg, route oral; details: in vivo, 672 h
[13] = molecular target: T1, Peroxisome proliferator-activated receptor alpha (Homo sapiens) (UniProt Q07869); test: Transactivation of human PPARalpha expressed in human HepG2 cells co-transfected with PPRE3-TK-Luc by luciferase reporter gene assay relative to WY14643; assay type: cell-based
T1 sequence (whole entry): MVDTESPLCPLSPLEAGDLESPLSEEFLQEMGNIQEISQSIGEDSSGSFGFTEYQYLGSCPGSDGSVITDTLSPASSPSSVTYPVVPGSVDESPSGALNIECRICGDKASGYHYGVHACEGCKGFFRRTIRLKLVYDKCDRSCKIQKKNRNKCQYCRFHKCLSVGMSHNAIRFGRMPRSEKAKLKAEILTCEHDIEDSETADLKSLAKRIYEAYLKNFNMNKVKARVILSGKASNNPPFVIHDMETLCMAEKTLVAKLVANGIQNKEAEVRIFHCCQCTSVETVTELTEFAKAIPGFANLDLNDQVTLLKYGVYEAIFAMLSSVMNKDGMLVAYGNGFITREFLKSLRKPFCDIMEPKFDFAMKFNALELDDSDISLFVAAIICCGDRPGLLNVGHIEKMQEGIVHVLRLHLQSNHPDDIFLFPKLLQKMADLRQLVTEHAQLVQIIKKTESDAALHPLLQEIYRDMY
Outline: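 Same HepG2 hPPARα or hPPARγ / PPRE3-TK-luc luciferase transactivation assay. Efficacy expressed as percent of maximal response, normalized to 100% for the reference agonist: WY-14643 for α, rosiglitazone for γ.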

Rattus norvegicus [14] = test: Toxicity in male Wistar rat assessed as change in body weight at 30 mg/kg, po measured after 28 days relative to control; assay type: organism-based; design: dose 30 mg/kg, route oral; details: in vivo, 672 h
Rattus norvegicus [15] = test: Toxicity in male Wistar rat assessed as SGOT level at 30 mg/kg, po measured after 28 days (reference value: 135.14 +/- 6.89 U/L); assay type: organism-based; design: dose 30 mg/kg, route oral; details: in vivo, 672 h
Rattus norvegicus [16] = test: Toxicity in female Wistar rat assessed as kidney to body weight ratio at 30 mg/kg, po measured after 28 days (reference value: 0.733 +/- 0.007); assay type: organism-based; design: dose 30 mg/kg, route oral; details: in vivo, 672 h
Mus musculus [17] = test: Hypolipidemic activity in db/db mouse assessed as reduction in triglyceride level at 0.3 mg/kg, po; assay type: functional; design: scale not given: the % may be the effect or the level left
Rattus norvegicus [18] = test: Toxicity in female Wistar rat assessed as change in body weight at 3 mg/kg, po measured after 28 days relative to control; assay type: organism-based; design: dose 3 mg/kg, route oral; details: in vivo, 672 h
Outline: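 Wistar rats received 3 or 30 mg/kg orally for 28 days. Body weight was recorded weekly, and the % change in body weight over the study is tabulated.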

Mus musculus [19] = test: Antihyperglycemic activity in db/db mouse assessed as reduction in plasma glucose level at 0.003 mg/kg, po; assay type: functional; design: scale not given: the % may be the effect or the level left
Rattus norvegicus [20] = test: Toxicity in male Wistar rat assessed as epididymine to body weight ratio at 30 mg/kg, po measured after 28 days (reference value: 0.391 +/- 0.017); assay type: organism-based; design: dose 30 mg/kg, route oral; details: in vivo, 672 h
Rattus norvegicus [21] = test: Toxicity in female Wistar rat assessed as uterus to body weight ratio at 3 mg/kg, po measured after 28 days (reference value: 0.233 +/- 0.041); assay type: organism-based; design: dose 3 mg/kg, route oral; details: in vivo, 672 h
Mus musculus [22] = test: Hypolipidemic activity in Swiss albino mouse assessed as reduction in triglyceride level at 1 mg/kg, po; assay type: functional; design: scale not given: the % may be the effect or the level left
Rattus norvegicus [23] = test: Toxicity in male Wistar rat assessed as adrenal to body weight ratio at 30 mg/kg, po measured after 28 days (reference value: 0.018 +/- 0.001); assay type: organism-based; design: dose 30 mg/kg, route oral; details: in vivo, 672 h
Rattus norvegicus [24] = test: Toxicity in female Wistar rat assessed as hemoglobin level at 30 mg/kg, po measured after 28 days (reference value: 11.90 +/- 0.19 g/dl); assay type: organism-based; design: dose 30 mg/kg, route oral; details: in vivo, 672 h
Rattus norvegicus [25] = test: Toxicity in male Wistar rat assessed as creatinine level at 3 mg/kg, po measured after 28 days (reference value: 0.47 +/- 0.03 mg/dl); assay type: organism-based; design: dose 3 mg/kg, route oral; details: in vivo, 672 h

Q: Which results are given for `CCO[C@@H](Cc1ccc(OCCc2nc(-c3ccc(C)s3)oc2C)cc1)C(=O)O`?
A: Activity (Rattus norvegicus [1]): 11.84 g/dL; Ratio (Rattus norvegicus [2]): 0.72; Ratio (Rattus norvegicus [3]): 0.252; Activity (Rattus norvegicus [4]): 4.12 g/dL; Ratio (Rattus norvegicus [5]): 0.955; Activity (Mus musculus [6]): 80.8%; Activity (Rattus norvegicus [7]): 91.79 mg/dL; Activity (Mus musculus [8]): 88%; Activity (Mus musculus [9]): 55.1%; Activity (Mus musculus [10]): 58.2%; Ratio (Rattus norvegicus [11]): 0.02; Ratio (Rattus norvegicus [12]): 0.501; Emax [13]: 116%; Activity (Rattus norvegicus [14]): 24.01%; Activity (Rattus norvegicus [15]): 245.24 U/L; Ratio (Rattus norvegicus [16]): 0.915; Activity (Mus musculus [17]): 51.8%; Activity (Rattus norvegicus [18]): 21.77%; Activity (Mus musculus [19]): 47.1%; Ratio (Rattus norvegicus [20]): 0.432; Ratio (Rattus norvegicus [21]): 0.176; Activity (Mus musculus [22]): 82%; Ratio (Rattus norvegicus [23]): 0.018; Activity (Rattus norvegicus [24]): 11.83 g/dL; Activity (Rattus norvegicus [25]): 0.36 mg/dL
